# Measured values published in ChEMBL document CHEMBL1147176, “Synthesis of S-dialkylarsino-3-mercapto-1,2-propanediols and evaluation of their anticancer activity” (2007).
# Experiments:
# Assay type in all cases: functional
# SN12C = test: Anticancer activity against human SN12C cells assessed as growth inhibition
# Outline: (§1)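 NCI in vitro disease-oriented human tumor cell screen, about 60 lines. Growth inhibition read as pGI50, the -log of the molar concentration inhibiting 50% net cell growth. A mean graph midpoint is the arithmetic mean over all tested lines. Where the effect was not reached within the concentration interval, the highest tested concentration was used.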
# SNB-19 = test: Anticancer activity against human SNB19 cells assessed as growth inhibition; outline: as §1
# MCF7 = test: Anticancer activity against human MCF7 cells assessed as growth inhibition; outline: as §1
# RPMI-8226 = test: Anticancer activity against human RPMI8226 cells assessed as growth inhibition; outline: as §1
# NCI-H23 = test: Anticancer activity against human NCI-H23 cells assessed as growth inhibition; outline: as §1
# NCI-H322M = test: Anticancer activity against human NCI-H322M cells assessed as growth inhibition; outline: as §1
# OVCAR-8 = test: Anticancer activity against human OVCAR8 cells assessed as growth inhibition; outline: as §1
# IGROV-1 = test: Anticancer activity against human IGROV1 cells assessed as growth inhibition; outline: as §1
# BT-549 = test: Anticancer activity against human BT549 cells assessed as growth inhibition; outline: as §1
# [1] = Anticancer activity against human HS 578T cells assessed as growth inhibition; outline: as §1
# NCI-H460 = test: Anticancer activity against human NCI-H460 cells assessed as growth inhibition; outline: as §1
# SF-295 = test: Anticancer activity against human SF295 cells assessed as growth inhibition; outline: as §1
# HCT-15 = test: Anticancer activity against human HCT15 cells assessed as growth inhibition; outline: as §1
# OVCAR-5 = test: Anticancer activity against human OVCAR5 cells assessed as growth inhibition; outline: as §1
# U-251 = test: Anticancer activity against human U251 cells assessed as growth inhibition
# Outline: (§2)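 The value is GI50, the molar concentration causing 50% inhibition of net cell growth, reported as pGI50 (−log molar).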
# MDA-MB-435 = test: Anticancer activity against human MDA-MB435 cells assessed as growth inhibition; outline: as §1
# CCRF-CEM = test: Anticancer activity against human CCRF-CEM cells assessed as growth inhibition; outline: as §1
# M14 = test: Anticancer activity against human M14 cells assessed as growth inhibition; outline: as §1
# HOP-62 = test: Anticancer activity against human HOP62 cells assessed as growth inhibition; outline: as §1
# SF-268 = test: Anticancer activity against human SF268 cells assessed as growth inhibition; outline: as §1
# TK-10 = test: Anticancer activity against human TK10 cells assessed as growth inhibition; outline: as §1
# NCI-H522 = test: Anticancer activity against human NCI-H522 cells assessed as growth inhibition; outline: as §1
# HCT-116 = test: Anticancer activity against human HCT116 cells assessed as growth inhibition; outline: as §1
# A498 = test: Anticancer activity against human A498 cells assessed as growth inhibition; outline: as §1
# COLO 205 = test: Anticancer activity against human COLO 205 cells assessed as growth inhibition; outline: as §1
# HL-60 = test: Anticancer activity against human HL60(TB) cells assessed as growth inhibition; outline: as §1
# HCC 2998 = test: Anticancer activity against human HCC2998 cells assessed as growth inhibition; outline: as §1
# NCI/ADR-RES = test: Anticancer activity against human NCI/ADR-RES cells assessed as growth inhibition; outline: as §1
# ACHN = test: Anticancer activity against human ACHN cells assessed as growth inhibition; outline: as §1
# SR = test: Anticancer activity against human SR cells assessed as growth inhibition; outline: as §1
# T47D = test: Anticancer activity against human T47D cells assessed as growth inhibition; outline: as §1
# SK-MEL-28 = test: Anticancer activity against human SK-MEL-28 cells assessed as growth inhibition; outline: as §1
# KM12 = test: Anticancer activity against human KM12 cells assessed as growth inhibition; outline: as §1
# RXF 393 = test: Anticancer activity against human RXF393 cells assessed as growth inhibition; outline: as §1
# HOP-92 = test: Anticancer activity against human HOP92 cells assessed as growth inhibition; outline: as §1
# SW-620 = test: Anticancer activity against human SW620 cells assessed as growth inhibition; outline: as §1
# PC-3 = test: Anticancer activity against human PC3 cells assessed as growth inhibition; outline: as §1
# NCI-H226 = test: Anticancer activity against human NCI-H226 cells assessed as growth inhibition; outline: as §1
# CAKI-1 = test: Anticancer activity against human CAKI1 cells assessed as growth inhibition; outline: as §1
# EKVX = test: Anticancer activity against human EKVX cells assessed as growth inhibition; outline: as §1
# Malme-3M = test: Anticancer activity against human MALME3M cells assessed as growth inhibition; outline: as §1
# OVCAR-4 = test: Anticancer activity against human OVCAR4 cells assessed as growth inhibition; outline: as §1
# HT-29 = test: Anticancer activity against human HT29 cells assessed as growth inhibition; outline: as §1
# 786-0 = test: Anticancer activity against human 786-0 cells assessed as growth inhibition; conditions: read-out: Log LC50 (the source's name) (converted); outline: as §1
# MOLT-4 = test: Anticancer activity against human MOLT4 cells assessed as growth inhibition; outline: as §1
# OVCAR-3 = test: Anticancer activity against human OVCAR-3 cells assessed as growth inhibition; outline: as §1
# K562 = test: Anticancer activity against human K562 cells assessed as growth inhibition; outline: as §1
# SK-OV-3 = test: Anticancer activity against human SK-OV3 cells assessed as growth inhibition; outline: as §1
# UO-31 = test: Anticancer activity against human UO31 cells assessed as growth inhibition; outline: as §2
# SF-539 = test: Anticancer activity against human SF539 cells assessed as growth inhibition; outline: as §1
# DU-145 = test: Anticancer activity against human DU145 cells assessed as growth inhibition; outline: as §1
# A549 = test: Anticancer activity against human A549/ATCC cells assessed as growth inhibition; outline: as §1
# [2] = read-out: Log LC50 (the source's name) (converted)
smiles,measurement,setting,value
C[As](C)SCC(COC(=O)C(Cl)c1ccccc1)OC(=O)C(Cl)c1ccccc1 (configuration not stated),GI50,SN12C,2.45 µM
same,CC50,SN12C; [2],67.6 µM
same,GI50,SNB-19,11.5 µM
same,CC50,SNB-19; [2],85.1 µM
same,GI50,MCF7,0.372 µM
same,CC50,MCF7; [2],67.6 µM
same,GI50,RPMI-8226,0.316 µM
same,CC50,RPMI-8226; [2],> 100 µM
same,GI50,NCI-H23,0.741 µM
same,CC50,NCI-H23; [2],22.9 µM
same,GI50,NCI-H322M,1.66 µM
same,CC50,NCI-H322M; [2],32.4 µM
same,GI50,OVCAR-8,4.07 µM
same,CC50,OVCAR-8; [2],> 100 µM
same,GI50,IGROV-1,4.47 µM
same,CC50,IGROV-1; [2],> 100 µM
same,GI50,BT-549,2.45 µM
same,CC50,BT-549; [2],64.6 µM
same,GI50,[1],6.17 µM
same,CC50,[1]; [2],> 100 µM
same,GI50,NCI-H460,5.75 µM
same,CC50,NCI-H460; [2],79.4 µM
same,GI50,SF-295,3.63 µM
same,CC50,SF-295; [2],43.7 µM
same,GI50,HCT-15,0.38 µM
same,CC50,HCT-15; [2],> 100 µM
same,GI50,OVCAR-5,3.55 µM
same,CC50,OVCAR-5; [2],37.2 µM
same,GI50,U-251,6.31 µM
same,CC50,U-251; [2],> 100 µM
same,GI50,MDA-MB-435,0.209 µM
same,CC50,MDA-MB-435; [2],28.8 µM
same,GI50,CCRF-CEM,0.302 µM
same,CC50,CCRF-CEM; [2],32.4 µM
same,GI50,M14,0.603 µM
same,CC50,M14; [2],34.7 µM
same,GI50,HOP-62,4.37 µM
same,CC50,HOP-62; [2],40.7 µM
same,GI50,SF-268,3.16 µM
same,CC50,SF-268; [2],56.2 µM
same,GI50,TK-10,0.112 µM
same,CC50,TK-10; [2],2.69 µM
same,GI50,NCI-H522,0.457 µM
same,CC50,NCI-H522; [2],> 100 µM
same,GI50,HCT-116,0.407 µM
same,CC50,HCT-116; [2],4.9 µM
same,GI50,A498,5.5 µM
same,CC50,A498; [2],57.5 µM
same,GI50,COLO 205,0.363 µM
same,CC50,COLO 205; [2],> 100 µM
same,GI50,HL-60,0.162 µM
same,CC50,HL-60; [2],8.51 µM
same,GI50,HCC 2998,1.55 µM
same,CC50,HCC 2998; [2],8.13 µM
same,GI50,NCI/ADR-RES,2.04 µM
same,CC50,NCI/ADR-RES; [2],32.4 µM
same,GI50,ACHN,0.759 µM
same,CC50,ACHN; [2],38.9 µM
same,GI50,SR,1.41 µM
same,CC50,SR; [2],> 100 µM
same,GI50,T47D,5.89 µM
same,CC50,T47D; [2],60.3 µM
same,GI50,SK-MEL-28,0.603 µM
same,GI50,KM12,1.2 µM
same,CC50,KM12; [2],30.9 µM
same,GI50,RXF 393,0.363 µM
same,CC50,RXF 393; [2],36.3 µM
same,GI50,HOP-92,0.162 µM
same,CC50,HOP-92; [2],40.7 µM
same,GI50,SW-620,0.617 µM
same,CC50,SW-620; [2],> 100 µM
same,GI50,PC-3,0.55 µM
same,CC50,PC-3; [2],47.9 µM
same,GI50,NCI-H226,26.9 µM
same,CC50,NCI-H226; [2],67.6 µM
same,GI50,CAKI-1,0.347 µM
same,CC50,CAKI-1; [2],30.2 µM
same,GI50,EKVX,10.5 µM
same,CC50,EKVX; [2],> 100 µM
same,GI50,Malme-3M,0.0398 µM
same,CC50,Malme-3M; [2],3.39 µM
same,GI50,OVCAR-4,1.26 µM
same,CC50,OVCAR-4; [2],> 100 µM
same,GI50,HT-29,0.813 µM
same,CC50,HT-29; [2],> 100 µM
same,CC50,786-0,25.1 µM
same,GI50,MOLT-4,0.347 µM
same,CC50,MOLT-4; [2],> 100 µM
same,GI50,OVCAR-3,0.178 µM
same,CC50,OVCAR-3; [2],3.24 µM
same,GI50,K562,0.0372 µM
same,CC50,K562; [2],5.37 µM
same,GI50,SK-OV-3,0.646 µM
same,CC50,SK-OV-3; [2],> 100 µM
same,GI50,UO-31,5.37 µM
same,CC50,UO-31; [2],> 100 µM
same,GI50,SF-539,3.63 µM
same,CC50,SF-539; [2],> 100 µM
same,GI50,DU-145,4.27 µM
same,CC50,DU-145; [2],58.9 µM
same,GI50,A549,3.72 µM
same,CC50,A549; [2],> 100 µM
